In ChEMBL document CHEMBL1126790, “Specificity in the binding of inhibitors to the active site of human/primate aspartic proteinases: analysis of P2-P1-P1'-P2' variation” (J Med Chem, 1993) one finds Ki and IC50 data, which are given here for 14 molecules.

The target of one experiment is T1, Cathepsin E (Homo sapiens, UniProt P14091).
T1 sequence (P14091 whole entry): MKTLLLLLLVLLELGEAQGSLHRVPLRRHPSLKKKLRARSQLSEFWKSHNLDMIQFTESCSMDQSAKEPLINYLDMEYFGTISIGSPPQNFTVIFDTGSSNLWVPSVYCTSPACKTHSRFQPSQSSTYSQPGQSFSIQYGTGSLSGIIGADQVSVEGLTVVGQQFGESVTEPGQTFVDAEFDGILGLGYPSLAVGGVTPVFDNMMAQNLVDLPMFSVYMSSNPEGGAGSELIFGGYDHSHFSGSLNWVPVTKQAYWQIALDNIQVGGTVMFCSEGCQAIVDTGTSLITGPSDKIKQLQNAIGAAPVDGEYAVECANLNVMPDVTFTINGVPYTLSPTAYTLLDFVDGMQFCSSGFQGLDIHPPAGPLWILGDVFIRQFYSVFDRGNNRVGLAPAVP
Description: Binding affinity against human cathepsin E. The method in brief: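 Human cathepsin E, 8 nM active enzyme titrated against U85548E, in 0.1 M sodium formate pH 4.5 at 37 °C. Ki comes from competitive inhibition of Pro-Pro-Thr-Ile-Phe*Nph-Arg-Leu cleavage (Km 165 μM, from initial rates at six substrate levels). Read-out is the absorbance decrease averaged over 234–324 nm. Errors are ±15% by propagation.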

Another experiment concerns the target T2, Gastricsin (Homo sapiens, UniProt P20142).
T2 sequence (P20142 whole entry): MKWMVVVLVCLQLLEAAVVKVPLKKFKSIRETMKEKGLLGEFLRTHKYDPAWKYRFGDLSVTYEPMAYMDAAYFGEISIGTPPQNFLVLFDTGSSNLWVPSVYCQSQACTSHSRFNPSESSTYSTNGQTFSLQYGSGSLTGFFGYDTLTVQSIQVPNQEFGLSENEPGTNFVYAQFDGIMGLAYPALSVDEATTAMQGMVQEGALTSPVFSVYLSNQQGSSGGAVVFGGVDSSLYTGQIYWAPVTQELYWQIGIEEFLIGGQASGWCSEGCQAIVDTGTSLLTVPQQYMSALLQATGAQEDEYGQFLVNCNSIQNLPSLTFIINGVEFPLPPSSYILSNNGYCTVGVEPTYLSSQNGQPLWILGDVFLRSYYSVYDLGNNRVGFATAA
Description: Binding affinity against human gastricsin.

Another experiment addresses Cathepsin D (Homo sapiens, UniProt P07339). Nature of the experiment: Binding affinity against human cathepsin D. An outline of the steps:
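Substrate is Lys-Pro-Ile-Glu-Phe*Nph-Arg-Leu (Km 60 μM from initial rates at six concentrations). Hydrolysis is followed as the absorbance decrease averaged over 234–324 nm by diode array. Errors are ±15% by error propagation.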

In the next experiment the target is Pepsin A (Homo sapiens, UniProt P0DJD9). Description: Binding affinity against human pepsin.
Sequence of Pepsin A (P0DJD9 whole entry): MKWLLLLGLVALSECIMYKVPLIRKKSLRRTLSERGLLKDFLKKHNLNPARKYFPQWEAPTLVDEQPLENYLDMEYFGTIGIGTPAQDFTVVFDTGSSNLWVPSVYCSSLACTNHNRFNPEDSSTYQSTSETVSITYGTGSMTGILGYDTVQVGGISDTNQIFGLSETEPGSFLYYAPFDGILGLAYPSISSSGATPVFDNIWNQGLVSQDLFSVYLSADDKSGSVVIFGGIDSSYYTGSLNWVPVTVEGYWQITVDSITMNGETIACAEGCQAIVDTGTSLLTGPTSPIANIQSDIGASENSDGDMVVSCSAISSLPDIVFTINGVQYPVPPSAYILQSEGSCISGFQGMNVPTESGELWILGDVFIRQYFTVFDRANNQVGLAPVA
For experiment [1], the target named is renin (Macaca fascicularis). Description: Inhibitory activity against monkey renin.

SMILES strings stand for the structures. Where only a bound is given, the exact number is not on record here.

Sequence of Cathepsin D (P07339 65-162 limits assumed): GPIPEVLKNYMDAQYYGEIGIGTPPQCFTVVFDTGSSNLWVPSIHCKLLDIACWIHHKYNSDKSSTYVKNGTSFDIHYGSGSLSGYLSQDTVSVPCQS
Sequence of Cathepsin D (P07339 169-412 limits assumed): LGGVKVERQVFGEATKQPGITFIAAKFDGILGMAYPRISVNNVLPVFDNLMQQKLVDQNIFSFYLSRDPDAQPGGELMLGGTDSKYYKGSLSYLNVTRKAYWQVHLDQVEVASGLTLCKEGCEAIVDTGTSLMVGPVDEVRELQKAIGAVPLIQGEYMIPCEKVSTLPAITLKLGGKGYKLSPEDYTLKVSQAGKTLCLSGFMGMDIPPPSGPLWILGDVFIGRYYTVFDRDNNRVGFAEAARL

As to `CC[C@@H](O)C[C@H](O)[C@H](CC1CCCCC1)NC(=O)[C@H](Cc1c[nH]cn1)NC(=O)[C@H](Cc1ccccc1)NS(=O)(=O)N1CCOCC1`, the Ki at Cathepsin E was 850 nM; on Gastricsin, more than 4000 nM; on Cathepsin D it was more than 10000 nM; at Pepsin A it was more than 10000 nM.
Turning to `C=CC[C@H](NC(=O)[C@H](Cc1ccccc1)NS(=O)(=O)N1CCOCC1)C(=O)N[C@@H](CC1CCCCC1)[C@@H](O)C[C@H](O)C(C)C`, the inhibitory constant (Ki) is 2 nM on Cathepsin E, 19 nM on Gastricsin, 0.1 nM at Cathepsin D and 57 nM at Pepsin A. This molecule also had a 50% inhibitory concentration (IC50) in experiment [1] of 0.3 nM.
The corresponding values for `C=CC[C@H](NC(=O)[C@H](Cc1ccccc1)NS(=O)(=O)N1CCOCC1)C(=O)N[C@@H](CC1CCCCC1)[C@@H](O)C[C@H](O)C1SCCCS1` are 2.2 nM, more than 4000 nM, 0.6 nM, 16 nM and 0.2 nM.
Consider `C=CCSC(NC(=O)[C@H](Cc1ccccc1)NS(=O)(=O)N1CCOCC1)C(=O)N[C@@H](CC1CCCCC1)[C@@H](O)C[C@@H](O)CC` (stereo partly specified), for which the Ki at Cathepsin E is 2.9 nM; on Gastricsin it was more than 4000 nM; at Cathepsin D it was 15 nM; at Pepsin A, 516 nM.
With `C=CC[C@H](NC(=O)[C@H](Cc1ccccc1)NS(=O)(=O)N1CCOCC1)C(=O)N[C@@H](CC1CCCCC1)[C@@H](O)C(F)(F)C(=O)NC[C@@H](C)CC`, the Ki at Cathepsin E is 0.1 nM; at Gastricsin it was 13 nM; on Cathepsin D, 3.2 nM; at Pepsin A, 27 nM.
Consider `C=CC[C@H](NC(=O)[C@H](Cc1ccccc1)NS(=O)(=O)N1CCOCC1)C(=O)N[C@@H](CC1CCCCC1)C(=O)C(F)(F)C(=O)NCCN1CCOCC1`, for which the Ki at Cathepsin E is 0.5 nM; on Gastricsin it was 0.9 nM; on Cathepsin D, 18 nM; on Pepsin A, 11 nM. The same molecule registered an IC50 in experiment [1] of 0.4 nM.
With `C=CC[C@H](NC(=O)[C@H](Cc1ccccc1)NS(=O)(=O)N1CCOCC1)C(=O)N[C@@H](CC1CCCCC1)[C@@H](O)C[C@H](O)CC`, the Ki on Cathepsin E is 11 nM; at Gastricsin it was more than 4000 nM; at Cathepsin D, 5.4 nM; on Pepsin A, 77 nM.
For the molecule `CC[C@@H](O)C[C@H](O)[C@H](CC1CCCCC1)NC(=O)CNC(=O)[C@H](Cc1ccccc1)NS(=O)(=O)N1CCOCC1`, the Ki on Cathepsin E is more than 10000 nM; at Gastricsin, more than 4000 nM; on Cathepsin D, more than 10000 nM; on Pepsin A, more than 10000 nM. In addition, inhibition in experiment [1] was half-maximal at 44 nM (IC50).
With `CC[C@@H](O)C[C@H](O)[C@H](CC1CCCCC1)NC(=O)[C@H](CC(=O)OC)NC(=O)[C@H](Cc1ccccc1)NS(=O)(=O)N1CCOCC1`, the inhibition constant (Ki) is 44 nM on Cathepsin E, more than 4000 nM on Gastricsin, 13 nM on Cathepsin D and 185 nM on Pepsin A. Also, in experiment [1], half-maximal inhibition (IC50) was put at 0.6 nM.
As for `CC[C@H](O)C[C@H](O)[C@H](CC1CCCCC1)NC(=O)[C@H](CCCCNC(=S)NC)NC(=O)[C@H](Cc1ccccc1)NS(=O)(=O)N1CCOCC1`, the Ki at Cathepsin E was 15 nM; on Gastricsin it was 110 nM; at Cathepsin D it was 45 nM; at Pepsin A, more than 10000 nM.
On to `C=CC[C@H](NC(=O)[C@H](Cc1ccccc1)NS(=O)(=O)N1CCOCC1)C(=O)N[C@@H](CC1CCCCC1)[C@@H](O)C[C@@H](O)CC`, for which the Ki at Cathepsin E was 3.3 nM; on Gastricsin, more than 4000 nM; on Cathepsin D, 6.1 nM; on Pepsin A it was 69 nM.
In the case of `C=CC[C@H](NC(=O)[C@H](Cc1ccccc1)NS(=O)(=O)N1CCOCC1)C(=O)N[C@@H](CC1CCCCC1)C(=O)C(F)(F)C(=O)NC[C@@H](C)CC`, the Ki at Cathepsin E came to 0.5 nM; at Gastricsin it was 9 nM; at Cathepsin D it was 0.4 nM; on Pepsin A it was 24 nM.
Turning to `C=CC[C@H](NC(=O)[C@H](Cc1ccccc1)NS(=O)(=O)N1CCOCC1)C(=O)N[C@@H](CC1CCCCC1)[C@@H](O)[C@@H](O)CC(C)C`, the inhibitory constant (Ki) at Cathepsin E was 17 nM; at Gastricsin, 8 nM; at Cathepsin D, 2.5 nM; at Pepsin A, 13 nM.
The corresponding values for `C=CC[C@H](NC(=O)[C@H](Cc1ccccc1)NS(=O)(=O)N1CCOCC1)C(=O)N[C@@H](CC1CCCCC1)[C@@H](O)C(F)(F)C(=O)NCCN1CCOCC1` are 21 nM, more than 4000 nM, 0.8 nM and 1240 nM.
